Measured values reported in ChEMBL document CHEMBL1156973, “(-)-Carbodine: enantiomeric synthesis and in vitro antiviral activity against various strains of influenza virus including H5N1 (avian influenza) and novel 2009 H1N1 (swine flu)” (Bioorg Med Chem Lett, 2010).

Experiments:
[1] = Selectivity ratio of IC50 for MDCK cells to EC50 for inhibition of virus-induced cytopathic effect of Influenza B virus Malaysia/2506/2004; type: cell-based; conditions: dog, MDCK cells; read-out: Ratio IC50/EC50
Outline: (§1)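 IC50 (50% inhibition of uninfected MDCK cells) divided by EC50 (concentration reducing virus-induced CPE by 50%, scored visually), both from replicate serial-dilution assays.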

Influenza A virus [2] = assay: Antiviral activity against Influenza A virus Wisconsin/67/2005/H3N2 infected MDCK cells after 42 to 46 hrs by neutral red dye uptake assay; type: functional, organism-based, Influenza A virus (A/Wisconsin/67/2005(H3N2))
Outline: (§2)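 Triplicate MDCK wells got serial compound dilutions, then ≤300 CCID50 of virus, with the same inoculum for all replicates. Antiviral effect was read by neutral red dye uptake. EC50 is the concentration giving 50% inhibition of the virus effect, as the mean of triplicates.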

[3] = Selectivity ratio of IC50 for MDCK cells to EC50 for inhibition of virus-induced cytopathic effect of Influenza A virus Hong Kong/213/2003/H5N1; type: cell-based; conditions: dog, read-out: Ratio IC50/EC50; outline: as §1
[4] = Antiviral activity against Influenza A virus Solomon Islands/03/2006/H1N1 infected MDCK cells assessed as inhibition of virus-induced cytopathic effect after 3 days; type: functional, organism-based, Influenza A virus (A/Solomon Islands/3/2006(H1N1))
Outline: (§3)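 Triplicate MDCK (ATCC CCL-34) wells got serial dilutions of compound. They were then inoculated with ≤300 CCID50, enough for ~100% CPE in control wells within 3 days, using the same inoculum for all replicates. CPE was scored visually. EC50 is the concentration reducing CPE by 50%, as the mean of triplicates.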

[5] = Selectivity ratio of IC50 for MDCK cells to EC90 for Influenza A virus Wisconsin/67/2005/H3N2 by virus yield reduction assay; type: ADME, cell-based; conditions: dog, MDCK cells
Outline: (§4)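 IC50 (50% inhibition of uninfected MDCK cells) divided by EC90 (concentration reducing the infectious virus titer by 90% in the yield reduction assay).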

[6] = Selectivity ratio of IC50 for MDCK cells to EC50 for inhibition of virus-induced cytopathic effect of Influenza A virus Solomon Islands/03/2006/H1N1; type: cell-based; conditions: dog; for selectivity ratio: MDCK cells, read-out: Ratio IC50/EC50; outline: as §1
[7] = Selectivity ratio of IC50 for MDCK cells to EC90 for Influenza B virus Malaysia/2506/2004 by virus yield reduction assay; type: ADME, cell-based; conditions: dog; for selectivity ratio: MDCK cells; outline: as §4
[8] = Selectivity ratio of IC50 for MDCK cells to EC50 for Influenza A virus Wisconsin/67/2005/H3N2 by neutral red dye uptake assay; type: ADME, cell-based; conditions: dog; for selectivity ratio: MDCK cells, read-out: Ratio IC50/EC50
Outline: (§5)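 Neutral red uptake in MDCK cells: IC50 (50% inhibition of uninfected cells) divided by EC50 (50% inhibition of virus effect), both from replicate serial-dilution assays.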

Influenza A virus [9] = assay: Antiviral activity against Influenza A virus California/07/2009 /H1N1 infected MDCK cells assessed as inhibition of virus-induced cytopathic effect after 3 days; type: functional, organism-based, A/California/07/2009(H1N1); conditions: Influenza A virus, A/California/07/2009(H1N1), MDCK, 72 h
H5N1 subtype [10] = assay: Antiviral activity against Influenza A virus Gull/PA/4175/83/H5N1 infected MDCK cells assessed as inhibition of virus-induced cytopathic effect after 3 days; type: functional, organism-based, Influenza A virus (A/gull/Pennsylvania/4175/83(H5N1)); conditions: Influenza A virus, MDCK, 72 h
[11] = Selectivity ratio of IC50 for MDCK cells to EC50 for Influenza A virus Hong Kong/213/2003/H5N1 by neutral red dye uptake assay; type: ADME, cell-based; conditions: dog; for selectivity ratio: MDCK cells, read-out: Ratio IC50/EC50; outline: as §5
Influenza A virus [12] = assay: Antiviral activity against Influenza A virus Vietnam/1203/ 2004H/H5N1 infected MDCK cells after 42 to 46 hrs by neutral red dye uptake assay; type: functional, organism-based, A/Viet Nam/1203/2004(H5N1); conditions: Influenza A virus, A/Viet Nam/1203/2004(H5N1), MDCK
[13] = Selectivity ratio of IC50 for MDCK cells to EC50 for Influenza A virus Vietnam/1203/ 2004H/H5N1 by neutral red dye uptake assay; type: ADME, cell-based; conditions: dog, MDCK cells; read-out: Ratio IC50/EC50; outline: as §5
[14] = test system: Influenza A virus (A/Puerto Rico/8/1934(H1N1)); assay: Antiviral activity against Influenza A virus Solomon Islands/03/2006/H1N1 infected MDCK cells after 42 to 46 hrs by neutral red dye uptake assay; type: functional, organism-based, Influenza A virus (A/Solomon Islands/3/2006(H1N1)); outline: as §2
[15] = Selectivity ratio of IC50 for MDCK cells to EC50 for Influenza A virus Duck/MN/1525/81/H5N1 by neutral red dye uptake assay; type: ADME, cell-based; conditions: dog; for selectivity ratio: MDCK cells, read-out: Ratio IC50/EC50; outline: as §5
[16] = Selectivity ratio of IC50 for MDCK cells to EC90 for Influenza A virus Hong Kong/213/2003/H5N1 by virus yield reduction assay; type: ADME, cell-based; conditions: dog, MDCK cells; outline: as §4
Influenza A virus [17] = assay: Antiviral activity against Influenza A virus Vietnam/1203/ 2004H/H5N1 infected MDCK cells assessed as inhibition of virus-induced cytopathic effect after 3 days; type: functional, organism-based, A/Viet Nam/1203/2004(H5N1)
H5N1 subtype [18] = assay: Antiviral activity against Influenza A virus Duck/MN/1525/81/H5N1 infected MDCK cells after 42 to 46 hrs by neutral red dye uptake assay; type: functional, organism-based, Influenza A virus (A/duck/Minnesota/1525/1981(H5N1))
Influenza A virus [19] = assay: Antiviral activity against Influenza A virus Wisconsin/67/2005/H3N2 infected MDCK cells assessed as inhibition of virus-induced cytopathic effect after 3 days; type: functional, organism-based, Influenza A virus (A/Wisconsin/67/2005(H3N2)); conditions: Influenza A virus, MDCK, 72 h; outline: as §3
H5N1 subtype [20] = assay: Antiviral activity against Influenza A virus Duck/MN/1525/81/H5N1 infected MDCK cells after 3 days by virus yield reduction assay; type: functional, Influenza A virus (A/duck/Minnesota/1525/1981(H5N1)); conditions: Influenza A virus, MDCK, 72 h
Influenza A virus [21] = assay: Antiviral activity against Influenza A virus Wisconsin/67/2005/H3N2 infected MDCK cells after 3 days by virus yield reduction assay; type: functional, Influenza A virus (A/Wisconsin/67/2005(H3N2)); conditions: Influenza A virus, MDCK, 72 h
Outline: (§6)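 Yield reduction assay: MDCK cells got serial compound dilutions and ≤300 CCID50 virus, in triplicate. Progeny virus was titrated. EC90 is the concentration reducing the infectious titer by 90%, as the mean of triplicates.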

[22] = test system: Influenza A virus (A/Puerto Rico/8/1934(H1N1)); assay: Antiviral activity against Influenza A virus Solomon Islands/03/2006/H1N1 infected MDCK cells after 3 days by virus yield reduction assay; type: functional, Influenza A virus (A/Solomon Islands/3/2006(H1N1)); conditions: Influenza A virus, MDCK, 72 h; outline: as §6
[23] = Selectivity ratio of IC50 for MDCK cells to EC90 for Influenza A virus Gull/PA/4175/83/H5N1 by virus yield reduction assay; type: ADME, cell-based; conditions: dog; outline: as §4
MDCK = assay: Cytotoxicity against MDCK cells after 3 days by neutral red dye uptake assay; type: cell-based; conditions: Canis lupus familiaris, 72 h
Outline: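 Uninfected MDCK cells in replicate wells were exposed to serial compound dilutions and cell viability was read by neutral red uptake. IC50 is the drug concentration giving 50% cell inhibition without virus.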

[24] = Selectivity ratio of IC50 for MDCK cells to EC90 for Influenza A virus Duck/MN/1525/81/H5N1 by virus yield reduction assay; type: ADME, cell-based; conditions: dog, MDCK cells; outline: as §4
[25] = Selectivity ratio of IC50 for MDCK cells to EC90 for Influenza A virus Vietnam/1203/ 2004H/H5N1 by virus yield reduction assay; type: ADME, cell-based; conditions: dog; for selectivity ratio: MDCK cells; outline: as §4
[26] = Selectivity ratio of IC50 for MDCK cells to EC50 for Influenza A virus Solomon Islands/03/2006/H1N1 by neutral red dye uptake assay; type: ADME, cell-based; conditions: dog; for selectivity ratio: MDCK cells, read-out: Ratio IC50/EC50; outline: as §5
[27] = Selectivity ratio of IC50 for MDCK cells to EC50 for inhibition of virus-induced cytopathic effect of Influenza A virus California/07/2009 /H1N1; type: cell-based; conditions: dog, MDCK cells; read-out: Ratio IC50/EC50; outline: as §1
H5N1 subtype [28] = assay: Antiviral activity against Influenza A virus Gull/PA/4175/83/H5N1 infected MDCK cells after 3 days by virus yield reduction assay; type: functional, Influenza A virus (A/gull/Pennsylvania/4175/83(H5N1)); conditions: 72 h
H5N1 subtype [29] = assay: Antiviral activity against Influenza A virus Hong Kong/213/2003/H5N1 infected MDCK cells assessed as inhibition of virus-induced cytopathic effect after 3 days; type: functional, organism-based, Influenza A virus (A/Hong Kong/213/2003(H5N1)); conditions: 72 h
Influenza B virus = assay: Antiviral activity against Influenza B virus Malaysia/2506/2004 infected MDCK cells assessed as inhibition of virus-induced cytopathic effect after 3 days; type: functional, organism-based, B/Malaysia/2506/2004; conditions: Influenza B virus, B/Malaysia/2506/2004, MDCK, 72 h; outline: as §3
[30] = Influenza A virus, A/Viet Nam/1203/2004(H5N1), MDCK

Structure (SMILES)	selectivity ratio [1]	EC50 (Influenza A virus [2]; Influenza A virus, MDCK)	selectivity ratio [3]	selectivity ratio [5]	EC50 (Influenza A virus [9])	EC50 (H5N1 subtype [10])	EC50 (Influenza A virus [12])	selectivity ratio [13]	selectivity ratio [16]	EC50 (Influenza A virus [19])	EC90 (H5N1 subtype [20])	EC90 (Influenza A virus [21])	EC90 [22]	selectivity ratio [23]	IC50 (MDCK)	selectivity ratio [24]	selectivity ratio [27]	EC90 (H5N1 subtype [28])	EC50 (H5N1 subtype [29])	EC50 (Influenza B virus)	also measured
NC(=O)c1ncn([C@@H]2O[C@H](CO)[C@@H](O)[C@H]2O)n1 [RIBAVIRIN]	> 128	20.2 µM	> 305	> 60	11.2 µM	23.6 µM	13.9 µM	> 94	> 78	16.4 µM	43.6 µM	21.7 µM	27 µM	> 65	> 1310 µM	> 30	> 117	20.3 µM	4.3 µM	10.2 µM	EC50 ([4]; Influenza A virus, MDCK, 72 h): 23.3 µM; selectivity ratio [6]: > 56; selectivity ratio [7]: > 59; selectivity ratio [8]: > 65; selectivity ratio [11]: > 139; EC50 ([14]; Influenza A virus, MDCK): 25.1 µM; selectivity ratio [15]: > 40; EC50 (Influenza A virus [17]; mdck): 8.4 µM; EC50 (H5N1 subtype [18]; Influenza A virus, MDCK): 32.5 µM; selectivity ratio [25]: > 113; selectivity ratio [26]: > 52
Nc1ccn([C@H]2C[C@@H](CO)[C@H](O)[C@@H]2O)c(=O)n1	< 10	> 41 µM	< 10	< 10	> 414 µM	> 41 µM	> 41 µM	< 10	< 10	> 41 µM	> 414 µM	> 41 µM	> 41 µM	< 10	> 414 µM	1	1	> 41 µM	> 41 µM	> 41 µM	EC50 ([4]; Influenza A virus, MDCK, 72 h): > 41 µM; selectivity ratio [6]: < 10; selectivity ratio [7]: < 10; selectivity ratio [8]: < 10; selectivity ratio [11]: < 10; EC50 ([14]; Influenza A virus, MDCK): > 41 µM; selectivity ratio [15]: 1; EC50 (Influenza A virus [17]; [30]): > 41 µM; EC50 (H5N1 subtype [18]; Influenza A virus, MDCK): > 414 µM; selectivity ratio [25]: < 10; selectivity ratio [26]: < 10
Nc1ccn([C@@H]2C[C@H](CO)[C@@H](O)[C@H]2O)c(=O)n1	> 690		> 591	> 166	1.3 µM	0.8 µM	1.5 µM	> 276	> 197	1.6 µM	10.5 µM	2.5 µM	1.3 µM	> 259	> 414 µM	> 39	> 318	1.6 µM	0.7 µM	0.6 µM	EC50 (Influenza A virus [2]; mdck): 2 µM; EC50 ([4]; mdck): 0.7 µM; Ratio IC50/EC50 ([6]; mdck): > 591; Ratio ([7]; mdck): > 276; Ratio IC50/EC50 ([8]; mdck): > 207; Ratio IC50/EC50 ([11]; mdck): > 518; EC50 ([14]; mdck): 0.6 µM; Ratio IC50/EC50 ([15]; mdck): > 207; EC50 (Influenza A virus [17]; [30]): 0.8 µM; EC50 (H5N1 subtype [18]; mdck): 2 µM; Ratio ([25]; mdck): > 73; Ratio IC50/EC50 ([26]; mdck): > 690
